Here are results for seven compounds from ChEMBL document CHEMBL4270599, “Synthesis of a 3'-C-ethynyl-β-d-ribofuranose purine nucleoside library: Discovery of C7-deazapurine analogs as potent antiproliferative nucleosides” (Eur J Med Chem, 2018).

For this test, the system named is Vaccinia virus. Briefly: Antiviral activity against Vaccinia virus Lederle infected in HELF cells assessed as inhibition of virus-induced cytopathogenicity. The note with it: Orthopoxvirus vaccinia. It counts as functional, organism-based. An outline of the steps: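 Confluent human embryonic lung fibroblast monolayers in 96-well plates were infected with 100 CCID50 of virus or, for VZV, 20 PFU, in the presence of varying compound concentrations. For HCMV/VZV-type assays, residual virus was removed after 1–2 h before compound addition. Cytopathicity or plaque formation was scored once complete in untreated infected controls. […] Highest concentration tested was 100 μM.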
Take `C#C[C@@]1(O)[C@@H](CO)O[C@@H](n2ccc3c(Cl)ccnc32)[C@@H]1O`: the concentration for a half-maximal effect (EC50) (usually the concentration at which the effect is half-maximal) was over 100 µM.
Turning to `C#C[C@@]1(O)[C@@H](CO)O[C@@H](n2cc(Br)c3c(Cl)ccnc32)[C@@H]1O`, the concentration giving a half-maximal response (EC50) is over 100 µM.
`CC[C@@]1(O)[C@@H](CO)O[C@@H](n2cc(Cl)c3c(N)ncnc32)[C@@H]1O`: the EC50 worked out at 0.73 µM.
`C#C[C@@]1(O)[C@@H](CO)O[C@@H](n2cc(I)c3c(Cl)ccnc32)[C@@H]1O`: the EC50 is over 100 µM.
Turning to `C#C[C@@]1(O)[C@@H](CO)O[C@@H](n2cc(Cl)c3c(Cl)ccnc32)[C@@H]1O`, the EC50 was over 100 µM.
For `Nc1nc2c(ncn2COCCO)c(=O)[nH]1` [ACYCLOVIR] the value was over 250 µM.
In the case of `Nc1nc2c(ncn2COC(CO)CO)c(=O)[nH]1` [GANCICLOVIR], the EC50 is over 100 µM.
